Assay results gathered from unrelated publications.
Cell line: HCT-116
Observed: cell growth or viability

Structure (SMILES)	test	conditions	endpoint	result
CCc1ccc(N=C2C(=O)Nc3ccccc32)cc1	MTT	48 h	IC50	64.7 µM
C[C@H](N)C(=O)Nc1ccccc1/N=c1\cc(-c2ccc3c(c2)OCCO3)oc2c([N+](=O)[O-])cccc12	CCK-8	1 µM	inhibition	12.7%
CCOc1ccc(-c2cc(C(=O)O)c(-c3ccc(Cl)cc3)o2)cc1	MTT	48 h	EC50	78 µM
COc1ccc(C=NNC(=O)c2nc3ccccc3s2)cc1O	MTT	100 µM, 48 h	cell death	33.5%
Oc1cccc(-c2nc(N3CCOCC3)c3oc4ncccc4c3n2)c1	CCK-8	1 µM	inhibition	12.5%
O=C1Nc2ccccc2C1=Nc1ccc(Cl)cc1	MTT	48 h	IC50	> 100 µM
O=c1[nH]cc(F)c(=O)[nH]1	MTT	100 µM, 48 h	cell death	84.6%
NCCC(=O)Nc1ccccc1/N=c1\cc(-c2ccc3c(c2)OCO3)oc2ccccc12	CCK-8	1 µM	inhibition	10.8%
COc1cc(C=NNC(=O)c2nc3ccccc3s2)ccc1O	MTT	100 µM, 48 h	cell death	44.6%
COc1cc(N=C2C(=O)N(Cc3ccccc3)c3ccccc32)cc(OC)c1	MTT	48 h	IC50	8.73 µM
Nc1nc2ccc(-c3c/c(=N\c4ccccc4NC(=O)C4CCNC4)c4ccccc4o3)cc2o1 (centres unmarked)	CCK-8	1 µM	inhibition	62.6%
O=C1C(=Nc2ccc(Cl)cc2Br)c2ccccc2N1Cc1ccc([N+](=O)[O-])cc1	MTT	48 h	IC50	24.9 µM
COc1cccc2c1C(=O)c1c(O)c3c(c(O)c1C2=O)C[C@@](O)(C(=O)CO)C[C@@H]3O[C@H]1C[C@H](N)[C@H](O)[C@H](C)O1	MTT	24 h	IC50	10.5 µM
CCOc1ccc(C(=O)CC(SCc2ccc(Cl)cc2)C(=O)OC)cc1 (centres unmarked)	MTT	48 h	EC50	70 µM
